Data set [1] is described as follows: Cytotoxicity against human 9KB cells. It counts as functional. The conditions noted are these: read-out: ED50 (the source's name). The essentials:
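9KB cell culture assay run under the National Cancer Institute programme with compounds supplied in DMF solution. Values are ED50 in μg/ml, and ≤4 μg/ml is taken as the significance criterion.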

The test system of a further data set is L1210. Kind of data set: Antitumor activity against mouse L1210 cells allografted in BDF1 mouse. Type of data set: functional.
Data set [2] has as its system Mus musculus. Kind of data set: Toxicity in BDF1 mouse allografted with mouse L1210 cells at 200 mg/kg. It counts as organism-based. Also on record: dose 200 mg/kg. Conditions: in vivo. In a few lines: (§1)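 Toxicity was recorded as lethality to BDF1 mice during the in vivo L1210 lymphoid leukemia screen. Compounds were given at 12.5, 50, 200 or 400 mg/kg.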
Data set [3] deals with Mus musculus. Kind of data set: Toxicity in BDF1 mouse allografted with mouse L1210 cells at 400 mg/kg. It counts as organism-based. Also noted: dose 400 mg/kg. Conditions: in vivo. The essentials: as §1
For data set [4], the system named is Mus musculus. Kind of data set: Toxicity in BDF1 mouse allografted with mouse L1210 cells at 50 mg/kg. Type of data set: organism-based. Also on record: dose 50 mg/kg. Conditions: in vivo. In a few lines: as §1
The test system of data set [5] is Mus musculus. Kind of data set: Toxicity in BDF1 mouse allografted with mouse L1210 cells at 12.5 mg/kg. Type of data set: organism-based. Also noted: dose 12.5 mg/kg. Conditions: in vivo. In a few lines:
as §1

SMILES strings stand for the structures. ≈ marks a conversion by molar mass, not a printed value. Calls of active or inactive are those of the source.

In the case of `COC(=O)C1=C(C(=O)OC)C2CCC1C2`, the EC50 in data set [1] was found to be 100 µg/mL (≈ 476 µM). For the same compound, the result in the data set with L1210 was inactive. In addition, the Activity entry in the data set with Mus musculus [2] and in the data set on Mus musculus [3] was “Non-toxic” in each case.
Turning to `COC(=O)[C@@H]1[C@H](C(=O)OC)[C@@H]2C=C[C@@H]1O2`, the EC50 in data set [1] is 100 µg/mL (≈ 471 µM). Also, the outcome with L1210 was inactive. In addition, the Activity result with Mus musculus [2] and with Mus musculus [3] was “Non-toxic” throughout.
Take `COC(=O)[C@@H]1[C@H](C(=O)OC)[C@@H]2C=C[C@@H]1C2`: in data set [1], the EC50 amounted to 100 µg/mL (≈ 476 µM). Further, in the data set with L1210, the result was inactive. Further, the Activity result with Mus musculus [2] and in the data set on Mus musculus [3] was “Non-toxic” in each case.
With `COC(=O)C1=C(C(=O)OC)[C@@]2(C)O[C@H]1[C@@H]1O[C@@H]12`, in data set [1], the EC50 was found to be 3 µg/mL (≈ 12.5 µM). For the same compound, in the data set with L1210, the result was inactive. The Activity entry is listed as “Toxic” in the data set on Mus musculus [4], “Non-toxic” in the data set with Mus musculus [5], “Toxic” with Mus musculus [2] and “Toxic” in the data set on Mus musculus [3].
With `COC(=O)C1CC2OC2C(C)C1C(=O)OC` (stereo not given), the EC50 in data set [1] was 100 µg/mL (≈ 438 µM). The outcome in the data set on L1210 was inactive. The Activity result with Mus musculus [2] and in the data set with Mus musculus [3] was “Non-toxic” throughout.
For `COC(=O)C1=C(C(=O)OC)[C@H]2O[C@H]1[C@@H]1O[C@@H]12`, the EC50 in data set [1] came to 1.5 µg/mL (≈ 6.63 µM). In addition, the outcome in the data set on L1210 was inactive. Further, the Activity entry is listed as “Toxic” with Mus musculus [4], “Non-toxic” with Mus musculus [5], “Toxic” in the data set with Mus musculus [2] and “Toxic” in the data set on Mus musculus [3].
Regarding `COC(=O)[C@@H]1[C@H]2O[C@@H]([C@H]3O[C@H]32)[C@@H]1C(=O)OC`, the EC50 in data set [1] is 100 µg/mL (≈ 438 µM). For the same compound, the outcome in the data set on L1210 was inactive. The Activity entry with Mus musculus [2] and in the data set with Mus musculus [3] was “Non-toxic” throughout.
For `C1=CCC2OC2C1` (stereo not given), the EC50 in data set [1] is 130 µg/mL (≈ 1350 µM). Further, the outcome in the data set on L1210 was inactive. Besides, the Activity result in the data set with Mus musculus [2] was “Non-toxic”; in the data set with Mus musculus [3] it was “Toxic”.
The like results for `COC(=O)[C@@H]1[C@H]2C[C@@H]([C@@H]3O[C@H]23)[C@@H]1C(=O)OC` were, in that order, 100 µg/mL (≈ 442 µM), “inactive”, “Non-toxic” and “Non-toxic”.
The like results for `COC(=O)C1CC=CC(C)C1C(=O)OC` (stereo not given) were, in that order, 48 µg/mL (≈ 226 µM), “inactive”, “Non-toxic” and “Non-toxic”.
Regarding `COC(=O)C1=C(C(=O)OC)C2(C)C=CC1O2` (stereo not given), the EC50 in data set [1] turned out to be 3 µg/mL (≈ 13.4 µM). For the same compound, in the data set with L1210, the result was inactive. In addition, the Activity result is listed as “Toxic” in the data set with Mus musculus [4], “Non-toxic” with Mus musculus [5], “Toxic” in the data set on Mus musculus [2] and “Toxic” in the data set with Mus musculus [3].
Take `COC(=O)C1=C(C(=O)OC)C2C=CC1C2`: the EC50 in data set [1] stood at 100 µg/mL (≈ 480 µM). In addition, the result in the data set with L1210 was inactive. Also, the Activity entry in the data set on Mus musculus [2] and in the data set on Mus musculus [3] was “Non-toxic” throughout.
For the compound `COC(=O)C1=C(C(=O)OC)[C@H]2C[C@H]1[C@@H]1O[C@@H]12`, the EC50 in data set [1] is 22 µg/mL (≈ 98.1 µM). Also, the outcome with L1210 was inactive. The Activity entry in the data set with Mus musculus [2] is on record as “Non-toxic”; in the data set with Mus musculus [3], “Toxic”.
`COC(=O)C1=C(C(=O)OC)C2CCC1O2`: in data set [1], the EC50 is 22 µg/mL (≈ 104 µM). In addition, the result with L1210 was inactive. In addition, the Activity result with Mus musculus [2] and in the data set with Mus musculus [3] was “Non-toxic” throughout.
Consider `C1OCC2OC12` (stereo not given), for which the EC50 in data set [1] was determined as 100 µg/mL (≈ 1160 µM). Besides, the result in the data set with L1210 was inactive. Also, the Activity result in the data set with Mus musculus [2] and in the data set with Mus musculus [3] was “Non-toxic” each time.
Take `C1CC2CC1C1OC21` (stereo not given): in data set [1], the EC50 worked out at 100 µg/mL (≈ 908 µM). Further, the result in the data set with L1210 was inactive. The Activity result in the data set with Mus musculus [2] and in the data set with Mus musculus [3] was “Non-toxic” throughout.

For the origin of these results see ChEMBL document CHEMBL3272281, “Synthesis and structure-activity relationship studies of cytotoxic epoxide derivatives of 7-oxabicyclo[2.2.1]heptane” (J Med Chem, 1977).
